According to ChEMBL document CHEMBL1121500, “Nitrobenzyl halides and carbamates as prototype bioreductive alkylating agents” (1980):
Converted amounts (≈) assume the structure as drawn.

Key:
Type in all cases: functional
EMT6 [1] = test: Drug concentration required to achieve 50% kill of EMT6 cells under oxygenated conditions.; settings: Mus musculus, read-out: ED50 (the source's name)
Summary of the method: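 EMT6 monolayers in Waymouth's medium + 15% fetal calf serum, held in 95% air/5% CO2 in parallel with the hypoxic flasks. Drug in acetone, 0.01-500 μM, 1 h at 37 °C. Cells then trypsinised and replated in replicate dishes; surviving fraction by colony formation after 8-10 days. Concentration for 50% kill read from survival curves; at least three experiments per drug.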

EMT6 [2] = test: Drug concentration required to achieve 50% kill of EMT6 cells under hypoxic conditions.; settings: Mus musculus, read-out: ED50 (the source's name)
Summary of the method: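 Mouse EMT6 tumour monolayers in Waymouth's medium + 15% fetal calf serum. Hypoxia: flasks stoppered and gassed 95% N2/5% CO2 for 4 h at 37 °C, then drug added in acetone without breaking hypoxia. 1 h exposure, 0.01-500 μM. Cells washed, trypsinised, plated in replicate dishes under air; colonies scored after 8-10 days. ED50 from survival curves; ≥3 experiments.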

[3] = Ratio of ED50 (aerobic) to ED50 (hypoxic)
Summary of the method: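 Concentration giving 50% kill of EMT6 cells under aeration (95% air/5% CO2) divided by that under chronic hypoxia (95% N2/5% CO2, 4 h pre-gassing). Both from 1 h drug exposure at 37 °C with colony-formation read-out after 8-10 days.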

SMILES	EC50 (EMT6 [1]) [µg/mL]	EC50 (EMT6 [2]) [µg/mL]	Ratio [3]
O=[N+]([O-])c1ccccc1CO	3 (≈ 19.6 µM)	1.5 (≈ 9.8 µM)	2
O=[N+]([O-])c1ccc(CO)cc1 [PARANITROBENZYL ALCOHOL]	2.6 (≈ 17 µM)	0.77 (≈ 5.03 µM)	3.3
CNC(=O)OCc1ccccc1[N+](=O)[O-]	3.57 (≈ 17 µM)	0.006 (≈ 0.0285 µM)	595
O=[N+]([O-])c1ccc(CBr)cc1	0.1 (≈ 0.463 µM)	0.06 (≈ 0.278 µM)	1.7
CNC(=O)OCc1ccc([N+](=O)[O-])cc1	0.63 (≈ 3 µM)	0.03 (≈ 0.143 µM)	21
O=[N+]([O-])c1ccccc1CCl	1.2 (≈ 6.99 µM)	0.1 (≈ 0.583 µM)	12
O=C(Nc1ccccc1)OCc1ccc([N+](=O)[O-])cc1	0.22 (≈ 0.808 µM)	0.08 (≈ 0.294 µM)	2.7
O=C(NCCCl)OCc1ccccc1[N+](=O)[O-]	52 (≈ 201 µM)	0.65 (≈ 2.51 µM)	80
O=C(NCCCl)OCc1ccc([N+](=O)[O-])cc1	31 (≈ 120 µM)	10 (≈ 38.7 µM)	3.1
O=C(Nc1ccccc1)OCc1ccccc1[N+](=O)[O-]	6.8 (≈ 25 µM)	0.22 (≈ 0.808 µM)	31
O=[N+]([O-])c1ccccc1CBr	1.5 (≈ 6.94 µM)	0.06 (≈ 0.278 µM)	25
O=[N+]([O-])c1ccc(CCl)cc1	0.14 (≈ 0.816 µM)	0.07 (≈ 0.408 µM)	2
